Assay outcomes from PubChem.
Only a selection was taken, and hits are over-represented in it overall.
H69AR inhibit: proliferation blockers of H69AR lung cancer cells, primary screen, cell-based, human, 86K library | viability, % at 10 µM | 85,000 tested, 6% active | AID 598, 2007 | H69AR lung tumor viability, ATP luminescence, 72 h; stronger effect = lower value;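 active means viability at or below 40%; inactive means viability above 40%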;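 further: multidrug resistant small cell line overexpressing MRP-1 efflux transporter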
bCat KO growth: primary screen for growth suppressors in beta-catenin knockout HCT116 cells (colon tumor, human); 140,000 tested, 1.5% active; HCT116 beta-catenin knockout viability, CellTiter-Glo, 60 h; stronger effect = lower value; viability, % at 10 µM;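 active means viability at or under a set limit, the compound median less 4 SD, cut at about 6% in these data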
PTEN del growth: growth suppression of PTEN-null HCT116, primary screen, cell-based, CellTiter-Glo | viability, % at 10 µM | 140,000 tested, 1.2% active | HCT116 PTEN-null viability, 60 h; stronger effect = lower value;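 active means viability at or below a set limit, 4 SD under the median of all tested compounds, cut at about 3.7% in these data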;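 further: PTEN knockout HCT116 line with beta catenin targeted HCT116 as companion control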
Candida biofilm: clotrimazole potentiators killing Candida biofilms, primary screen, with clotrimazole, Alamar Blue; inhibition, % at 6 µM; 85,000 tested, 0.14% active; C. albicans biofilm + clotrimazole;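 active means inhibition above 20%; inactive means inhibition below 20%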;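 further: preformed 24 hr biofilms exposed to compound for 48 hr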
HUVEC prolif 384: inhibitors of HUVEC proliferation, primary screen, cell-based, 384-well. CellTiter-Glo luminescence, 72 h; stronger effect = lower value. 86,000 tested, 1.1% active. viability, % at 10 µM (by protocol);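 active means viability at or below 30%; inactive means viability above 30%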
Lung fibro prol: antiproliferative effect on LL 47 fibroblasts – human, LL 47 cells, CellTiter-Glo luminescence, primary screen | AID 719, 2007 | 85,000 tested, 1.1% active | LL 47 human lung fibroblast viability, ATP luminescence; stronger effect = lower value | viability, % at 10 µM;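 active means viability at or below 50% in the single dose screen; inactive means viability above 50%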;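 further: compound exposure lasted 72 h before the ATP readout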
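Signal: luminescent ATP detection, CellTiter-Glo; assay system: LL 47 human lung fibroblasts; input: 1,150 cells/well; incubation: overnight cell rest, 72 h compound treatment at 37 °C; measure: % viability versus median cells-only luminescence; medium: IMEM growth medium with 15% fetal bovine serum; dosing: compound addition at 0.1% DMSO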
A number is an active result.

What do the screens show for `O=C(NCC1CCCO1)C(c1ccc(F)cc1)N(Cc1ccc(F)cc1)C(=O)Cn1nnc(-c2cccs2)n1` (stereo not given)?
H69AR inhibit: 40; bCat KO growth: inactive; PTEN del growth: inactive; Candida biofilm: inactive; HUVEC prolif 384: inactive; Lung fibro prol: inactive

How did FC(F)(F)c1cc(C(F)(F)F)c2ccc(N/N=C/c3ccccc3)nc2n1 do in these assays?
bCat KO growth: inactive; PTEN del growth: inactive

What do the screens show for `CC1Cc2ccccc2N1Cc1nc2cc(C(F)(F)F)ccc2c(=O)[nH]1` (stereo not given)?
H69AR inhibit: 37; bCat KO growth: inactive; PTEN del growth: inactive; Candida biofilm: inactive; HUVEC prolif 384: inactive; Lung fibro prol: inactive

Results for O=C(C1CCN(S(=O)(=O)c2cccc3cccnc23)CC1)N1CCN(C2CCCC2)CC1 ?
H69AR inhibit: inactive; bCat KO growth: inactive; PTEN del growth: inactive; Candida biofilm: inactive; HUVEC prolif 384: inactive; Lung fibro prol: inactive

What do the screens show for `CCn1c(=O)c(=O)[nH]c2cc(C(=O)NC3CC3)ccc21`?
bCat KO growth: inactive; PTEN del growth: inactive

Results for O=C(Nc1nc(-c2ccccn2)cs1)c1ncc(Cl)c(Cl)c1Cl ?
H69AR inhibit: inactive; bCat KO growth: inactive; PTEN del growth: inactive; Candida biofilm: inactive; HUVEC prolif 384: inactive; Lung fibro prol: inactive

Results for CCC1CCCCN1CC(=O)Nc1cc(C)nn1-c1nc(C)cc(C)n1 (stereo not given) ?
H69AR inhibit: 19; bCat KO growth: inactive; PTEN del growth: inactive; Candida biofilm: inactive; HUVEC prolif 384: inactive; Lung fibro prol: inactive

What do the screens show for `Cc1ccc(-c2cc(C(=O)NCc3ccccn3)c3ccccc3n2)cc1C`?
bCat KO growth: 3.4; PTEN del growth: 1.9

How did CC1=CCC2C(=O)N(c3ccc(C(=O)N4CCCCCC4)cc3)C(=O)C2C1 (stereo not given) do in these assays?
H69AR inhibit: inactive; bCat KO growth: inactive; PTEN del growth: inactive; Candida biofilm: inactive; HUVEC prolif 384: inactive; Lung fibro prol: inactive

What do the screens show for `O=C(Nc1ccc(Cl)c(Cl)c1)Nc1cc(S(=O)(=O)N2CCOCC2)ccc1N1CCCC1`?
bCat KO growth: inactive; PTEN del growth: inactive

How did Cc1ccc(-n2c(SCC(=O)Nc3ccc4c(c3)OCO4)nnc2-c2cccs2)cc1 do in these assays?
H69AR inhibit: 9.2; bCat KO growth: inactive; PTEN del growth: inactive; Candida biofilm: inactive; HUVEC prolif 384: inactive; Lung fibro prol: 33

Results for O=C(NCc1ccccc1)c1noc2c1CCCC2 ?
H69AR inhibit: inactive; bCat KO growth: inactive; PTEN del growth: inactive; Candida biofilm: inactive; HUVEC prolif 384: inactive; Lung fibro prol: inactive

Results for O=C(C1=C(O)/C(=C/c2ccc(O)cc2)CCC1)C(F)(F)F ?
H69AR inhibit: 29; bCat KO growth: inactive; PTEN del growth: inactive; Candida biofilm: inactive; HUVEC prolif 384: inactive; Lung fibro prol: inactive

How did COc1ccccc1NC(=O)NCCN1C(=O)C2C3C=CC(C3)C2C1=O (stereo not given) do in these assays?
H69AR inhibit: inactive; bCat KO growth: inactive; PTEN del growth: inactive; Candida biofilm: inactive; HUVEC prolif 384: inactive; Lung fibro prol: inactive

Results for COC(=O)c1[nH]c2c(c1C)C(=O)CC(c1ccccc1)C2 (stereo not given) ?
H69AR inhibit: 19; bCat KO growth: inactive; PTEN del growth: inactive; Candida biofilm: inactive; HUVEC prolif 384: inactive; Lung fibro prol: inactive

How did COCCn1cnc2c(c1=O)c1nc3ccccc3nc1n2/N=C/c1cccc(OC)c1OC do in these assays?
H69AR inhibit: 38.8; Candida biofilm: inactive; HUVEC prolif 384: inactive; Lung fibro prol: inactive

What do the screens show for `CCC(C)(C)n1nnnc1C(c1cc2ccc(OC)cc2[nH]c1=O)N1CCc2ccccc2C1` (stereo not given)?
H69AR inhibit: inactive; bCat KO growth: inactive; PTEN del growth: 2.9; Candida biofilm: inactive; HUVEC prolif 384: inactive; Lung fibro prol: inactive

What do the screens show for `CS(=O)(=O)N1CCC(C(=O)c2cccc(Cl)c2)CC1`?
H69AR inhibit: inactive; bCat KO growth: inactive; PTEN del growth: inactive; Candida biofilm: inactive; HUVEC prolif 384: inactive; Lung fibro prol: inactive

Results for Brc1ccc(-c2csc(NNC3=NCCCCC3)n2)cc1 ?
H69AR inhibit: inactive; bCat KO growth: inactive; PTEN del growth: inactive; Candida biofilm: inactive; HUVEC prolif 384: inactive; Lung fibro prol: 48

What do the screens show for `O=C(Nc1cnc2ccccn2c1=O)c1ccc(Cl)cc1`?
H69AR inhibit: inactive; bCat KO growth: inactive; PTEN del growth: inactive; Candida biofilm: inactive; HUVEC prolif 384: inactive; Lung fibro prol: inactive

Results for Cc1ccc(-c2nnc(SCC(=O)Nc3cccc(C(=O)N4CCOCC4)c3)n2C)cc1 ?
bCat KO growth: inactive; PTEN del growth: inactive

Results for Cc1cccc(OCC(=O)Nc2nonc2NC(=O)COc2cccc(C)c2)c1 ?
H69AR inhibit: inactive; bCat KO growth: inactive; PTEN del growth: inactive; Candida biofilm: inactive; HUVEC prolif 384: inactive; Lung fibro prol: inactive

What do the screens show for `COCCCNC(=O)CC(NS(=O)(=O)c1ccc(Cl)cc1)c1ccc(OC)cc1` (stereo not given)?
H69AR inhibit: inactive; bCat KO growth: inactive; PTEN del growth: inactive; Candida biofilm: inactive; HUVEC prolif 384: inactive; Lung fibro prol: inactive

Results for C=CCc1cccc(/C=N/NC(=O)CNc2ccccc2)c1O ?
bCat KO growth: 3.7; PTEN del growth: 3.0

Results for N=c1cc(C2(O)CCCCC2)n2c(nc3ccccc32)s1 ?
H69AR inhibit: 6.8; bCat KO growth: inactive; PTEN del growth: inactive; Candida biofilm: inactive; HUVEC prolif 384: inactive; Lung fibro prol: inactive

How did COc1cccc2cc(C(=O)N3CCc4ccccc4C3)c(=O)oc12 do in these assays?
H69AR inhibit: inactive; bCat KO growth: inactive; PTEN del growth: inactive; HUVEC prolif 384: inactive; Lung fibro prol: inactive

How did Cc1ccc(-c2nnn(CC(=O)N(Cc3cccs3)C(C(=O)NC3CCCCC3)c3ccco3)n2)o1 (stereo not given) do in these assays?
H69AR inhibit: 19; bCat KO growth: inactive; PTEN del growth: inactive; Candida biofilm: inactive; HUVEC prolif 384: inactive; Lung fibro prol: inactive

How did Cn1c2c(c(=O)c3ccccc31)CCC(C)(C)O2 do in these assays?
bCat KO growth: inactive; PTEN del growth: inactive

How did COc1cccc(/C=N/n2c(N)c(S(=O)(=O)c3cccs3)c3nc4ccccc4nc32)c1OC do in these assays?
bCat KO growth: 2.1; PTEN del growth: 2.8

What do the screens show for `Cc1nn(C(=O)c2c([N+](=O)[O-])cnn2C)c(C)c1Cl`?
H69AR inhibit: inactive; bCat KO growth: inactive; PTEN del growth: inactive; Candida biofilm: inactive; HUVEC prolif 384: inactive; Lung fibro prol: inactive

What do the screens show for `O=c1[nH]c2c(cc1CNCCN1CCOCC1)c(-c1cccc(F)c1)nn2-c1ccccc1`?
H69AR inhibit: inactive; Candida biofilm: inactive; HUVEC prolif 384: inactive; Lung fibro prol: inactive

Results for CCOc1cc(N2CCOCC2)c(OCC)cc1NC(=O)COC(=O)c1cc(C)oc1C ?
H69AR inhibit: 38; bCat KO growth: inactive; PTEN del growth: inactive; Candida biofilm: inactive; HUVEC prolif 384: inactive; Lung fibro prol: inactive

What do the screens show for `CCc1ccc(NC(=O)c2cccnc2)cc1`?
H69AR inhibit: inactive; bCat KO growth: inactive; PTEN del growth: inactive; Candida biofilm: inactive; HUVEC prolif 384: inactive; Lung fibro prol: inactive
